ChEMBL document CHEMBL1134525, “Novel N-(arylalkyl)indol-3-ylglyoxylylamides targeted as ligands of the benzodiazepine receptor: synthesis, biological evaluation, and molecular modeling analysis of the structure-activity relationships” (J Med Chem, 2001)
Where “and” joins values, the source holds several entries; their conditions need not be identical. Equal values may be shown once.

Experiments:
[1] = molecular target: T1, GABA-A receptor; anion channel (Bos taurus) (UniProt P10063+P08220+P20237+P08219+P10064+P22300); assay: Inhibition of [3H]- flumazenil binding to benzodiazepine receptor in bovine brain membranes at a dose of 10 uM; type: cell membranes
In short: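 Bovine brain membranes were freeze-thawed, washed by suspension and centrifugation in 50 mM tris-citrate pH 7.4, then used for competition binding against [3H]flumazenil. Specific binding inhibition was first measured at a fixed 10 µM. […] Protein was measured by the Lowry method.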

[2] = molecular target: GABA-A receptor; anion channel; assay: Inhibition of [3H]- flumazenil binding to benzodiazepine receptor in bovine brain membranes; type: cell membranes
In short: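 Bovine brain membranes were freeze-thawed, washed by suspension and centrifugation in 50 mM tris-citrate pH 7.4, then used for competition binding against [3H]flumazenil. Specific binding inhibition was first measured at a fixed 10 µM. Protein was measured by the Lowry method.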

[3] = molecular target: GABA A receptor alpha-5/beta-3/gamma-2 (Rattus norvegicus, UniProt P18508+P19969+P63079); assay: Inhibition of [3H]flumazenil binding to rat alpha-5-beta-3-gamma-2 GABA-A receptor subunits expressed in HEK293 cells; type: cell-based
Sequence of GABA A receptor alpha-5/beta-3/gamma-2 (P18508 whole entry): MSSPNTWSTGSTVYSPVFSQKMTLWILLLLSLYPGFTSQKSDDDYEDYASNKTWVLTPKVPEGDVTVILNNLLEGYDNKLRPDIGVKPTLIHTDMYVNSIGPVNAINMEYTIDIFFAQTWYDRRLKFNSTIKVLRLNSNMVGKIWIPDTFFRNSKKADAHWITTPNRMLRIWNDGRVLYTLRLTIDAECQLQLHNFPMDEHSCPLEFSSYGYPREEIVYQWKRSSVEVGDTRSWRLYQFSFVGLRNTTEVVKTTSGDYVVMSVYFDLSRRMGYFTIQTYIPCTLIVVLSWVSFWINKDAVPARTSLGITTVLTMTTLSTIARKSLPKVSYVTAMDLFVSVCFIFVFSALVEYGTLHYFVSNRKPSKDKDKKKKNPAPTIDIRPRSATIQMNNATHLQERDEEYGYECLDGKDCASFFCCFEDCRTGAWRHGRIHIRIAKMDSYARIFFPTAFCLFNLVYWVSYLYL
Sequence of GABA A receptor alpha-5/beta-3/gamma-2 (P19969 whole entry): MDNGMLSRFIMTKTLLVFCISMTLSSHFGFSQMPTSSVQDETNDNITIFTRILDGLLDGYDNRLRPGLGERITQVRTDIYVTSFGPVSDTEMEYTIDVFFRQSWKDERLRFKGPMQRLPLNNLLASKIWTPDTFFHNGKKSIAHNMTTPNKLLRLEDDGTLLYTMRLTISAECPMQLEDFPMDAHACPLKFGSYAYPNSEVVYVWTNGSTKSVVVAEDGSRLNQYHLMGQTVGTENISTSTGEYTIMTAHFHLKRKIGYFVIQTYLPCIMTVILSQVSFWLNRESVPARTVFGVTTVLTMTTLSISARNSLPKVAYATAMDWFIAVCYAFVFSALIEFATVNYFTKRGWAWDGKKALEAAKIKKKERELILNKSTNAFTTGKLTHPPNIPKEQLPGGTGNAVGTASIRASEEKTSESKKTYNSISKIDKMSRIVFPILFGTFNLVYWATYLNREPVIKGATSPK
Sequence of GABA A receptor alpha-5/beta-3/gamma-2 (P63079 whole entry): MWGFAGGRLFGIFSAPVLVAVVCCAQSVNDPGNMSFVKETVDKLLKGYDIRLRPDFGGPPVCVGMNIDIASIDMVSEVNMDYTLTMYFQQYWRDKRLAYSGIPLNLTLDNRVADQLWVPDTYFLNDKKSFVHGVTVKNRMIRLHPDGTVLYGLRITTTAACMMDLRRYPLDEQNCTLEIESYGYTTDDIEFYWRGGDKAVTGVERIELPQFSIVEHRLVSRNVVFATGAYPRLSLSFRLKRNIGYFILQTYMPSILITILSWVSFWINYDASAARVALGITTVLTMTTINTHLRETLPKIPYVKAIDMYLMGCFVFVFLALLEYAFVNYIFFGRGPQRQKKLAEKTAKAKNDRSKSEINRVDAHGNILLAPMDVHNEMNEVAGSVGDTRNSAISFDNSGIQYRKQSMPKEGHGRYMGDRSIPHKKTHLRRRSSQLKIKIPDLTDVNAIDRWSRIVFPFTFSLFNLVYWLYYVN
In short: (§1)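 Membranes came from HEK293 clonal lines expressing rat GABAA subtypes, grown in MEM/EBSS with 10% FCS, 2 mM glutamine and penicillin/streptomycin at 37 °C in 5% CO2. Membranes were homogenized and centrifuged (48 000 × g, 30 min, 4 °C) in 10 mM K-phosphate pH 7.4 and resuspended with 100 mM KCl. […] Nonspecific binding was defined with 10^-5 M diazepam. Results are the mean of three determinations.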

[4] = molecular target: GABA-A receptor; alpha-1/beta-2/gamma-2 (Rattus norvegicus, UniProt P18508+P62813+P63138); assay: Inhibition of [3H]flumazenil binding to rat alpha-1-beta-2-gamma-2 GABA-A receptor subunits expressed in HEK293 cells; type: cell-based; in short: as §1
Sequence of GABA-A receptor; alpha-1/beta-2/gamma-2 (P18508 whole entry): as the sequence (P18508 whole entry) above
Sequence of GABA-A receptor; alpha-1/beta-2/gamma-2 (P62813 whole entry): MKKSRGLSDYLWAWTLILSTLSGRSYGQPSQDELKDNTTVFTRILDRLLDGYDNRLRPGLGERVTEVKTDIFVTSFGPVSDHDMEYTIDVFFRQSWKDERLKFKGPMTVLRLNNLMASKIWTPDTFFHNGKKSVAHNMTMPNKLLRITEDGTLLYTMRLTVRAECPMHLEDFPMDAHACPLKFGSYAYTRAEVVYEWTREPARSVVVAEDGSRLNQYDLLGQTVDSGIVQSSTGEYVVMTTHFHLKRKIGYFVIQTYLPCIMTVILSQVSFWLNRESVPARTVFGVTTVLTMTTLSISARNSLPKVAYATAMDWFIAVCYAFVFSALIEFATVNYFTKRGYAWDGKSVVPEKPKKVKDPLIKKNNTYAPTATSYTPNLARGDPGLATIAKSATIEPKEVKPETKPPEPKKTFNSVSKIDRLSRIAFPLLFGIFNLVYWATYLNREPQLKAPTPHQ
Sequence of GABA-A receptor; alpha-1/beta-2/gamma-2 (P63138 whole entry): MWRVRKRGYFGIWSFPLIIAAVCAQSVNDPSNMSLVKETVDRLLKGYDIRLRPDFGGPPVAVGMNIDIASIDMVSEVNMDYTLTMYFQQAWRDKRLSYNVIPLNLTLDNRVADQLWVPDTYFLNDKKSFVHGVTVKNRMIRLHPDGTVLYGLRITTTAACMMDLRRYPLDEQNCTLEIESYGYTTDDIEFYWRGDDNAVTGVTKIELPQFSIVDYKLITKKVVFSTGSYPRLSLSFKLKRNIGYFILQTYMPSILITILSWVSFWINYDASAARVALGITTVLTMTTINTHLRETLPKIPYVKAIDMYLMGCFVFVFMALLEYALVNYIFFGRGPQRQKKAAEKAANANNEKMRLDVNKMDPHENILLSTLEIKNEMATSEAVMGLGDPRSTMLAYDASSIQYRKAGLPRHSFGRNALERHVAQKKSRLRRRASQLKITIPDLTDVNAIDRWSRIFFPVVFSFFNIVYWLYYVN

[5] = molecular target: GABA A receptor alpha-3/beta-2/gamma-2 (Rattus norvegicus) (UniProt P18508+P20236+P63138); assay: (§2) Inhibition of [3H]flumazenil binding to rat alpha-3-beta-2-gamma-2 GABA-A receptor subunits expressed in HEK293 cells; type: cell-based; in short: as §1
[6] = molecular target: GABA A receptor alpha-3/beta-2/gamma-2 (Rattus norvegicus, UniProt P18508+P20236+P63138); assay: as §2; type: cell-based; in short: as §1
Sequence of GABA A receptor alpha-3/beta-2/gamma-2 (P18508 whole entry): as the sequence (P18508 whole entry) above
Sequence of GABA A receptor alpha-3/beta-2/gamma-2 (P20236 whole entry): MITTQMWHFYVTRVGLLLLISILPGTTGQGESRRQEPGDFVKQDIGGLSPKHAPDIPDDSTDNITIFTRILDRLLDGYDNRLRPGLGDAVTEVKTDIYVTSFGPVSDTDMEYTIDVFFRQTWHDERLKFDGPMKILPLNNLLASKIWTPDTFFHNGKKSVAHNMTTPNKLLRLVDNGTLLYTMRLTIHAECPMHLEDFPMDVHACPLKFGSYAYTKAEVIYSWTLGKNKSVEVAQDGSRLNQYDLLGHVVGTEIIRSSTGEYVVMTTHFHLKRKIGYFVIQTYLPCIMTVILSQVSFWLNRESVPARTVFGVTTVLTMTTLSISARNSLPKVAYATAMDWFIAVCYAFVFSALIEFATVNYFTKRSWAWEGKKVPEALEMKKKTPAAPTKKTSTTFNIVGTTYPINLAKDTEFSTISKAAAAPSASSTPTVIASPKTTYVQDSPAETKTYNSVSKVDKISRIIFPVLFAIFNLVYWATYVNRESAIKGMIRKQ
Sequence of GABA A receptor alpha-3/beta-2/gamma-2 (P63138 whole entry): as the sequence (P63138 whole entry) above

[7] = molecular target: T1, GABA-A receptor; anion channel (Bos taurus); assay: Relative bindign to GABA-A receptor in the presence and absence of GABA (GABA shift), Ki(-GABA)/Ki(+GABA); type: protein-complex assay
In short: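 [3H]flumazenil displacement Ki was measured both with and without GABA, using exhaustively washed bovine brain membranes or HEK293 membranes expressing rat α1β2γ2, α3β2γ2 or α5β3γ2. GABA ratio = Ki(without GABA)/Ki(with GABA).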

[8] = Ratio of Ki with out GABA and with GABA
[9] = molecular target: T2, GABA A receptor alpha-5/beta-3/gamma-2 (Rattus norvegicus) (UniProt P18508+P19969+P63079); details: HEK293, 10 uM
[10] = molecular target: T2, GABA A receptor alpha-5/beta-3/gamma-2 (Rattus norvegicus); assay: Inhibition of [3H]flumazenil binding to rat alpha-5-beta-3-gamma-2 GABA-A receptor subunits expressed in HEK293 cells at 10 uM; type: cell-based; in short: as §1

Row | SMILES | inhibition [1] | Ki [2] | other results
1 | C[C@H](NC(=O)C(=O)c1c[nH]c2ccc(Cl)cc12)c1ccc([N+](=O)[O-])cc1 | < 80% |  | 
2 | C[C@@H](NC(=O)C(=O)c1c[nH]c2ccc(Cl)cc12)c1ccc([N+](=O)[O-])cc1 |  | 695 nM | 
3 | C[C@@H](NC(=O)C(=O)c1c[nH]c2ccc([N+](=O)[O-])cc12)c1ccc([N+](=O)[O-])cc1 |  | 78 nM | 
4 | Cc1ccc([C@@H](C)NC(=O)C(=O)c2c[nH]c3ccc([N+](=O)[O-])cc23)cc1 |  | 34 nM | 
5 | Cc1ccc([C@H](C)NC(=O)C(=O)c2c[nH]c3ccc(Cl)cc23)cc1 | < 80% |  | 
6 | O=C(N[C@@H]1CCc2ccccc21)C(=O)c1c[nH]c2ccc(Cl)cc12 |  | 80 nM | 
7 | N#CC(NC(=O)C(=O)c1c[nH]c2ccccc12)c1ccccc1 (racemic) | < 80% |  | 
8 | COc1ccc(NNC(=O)C(=O)c2c[nH]c3ccc([N+](=O)[O-])cc23)cc1 | < 80% |  | 
9 | N#CC(NC(=O)C(=O)c1c[nH]c2ccc([N+](=O)[O-])cc12)c1ccccc1 (racemic) |  | 241 nM | 
10 | COc1ccc(C(C)NC(=O)C(=O)c2c[nH]c3ccccc23)cc1OC (racemic) |  | 850 nM | 
11 | O=C(N[C@H]1CCc2ccccc21)C(=O)c1c[nH]c2ccc([N+](=O)[O-])cc12 | < 80% |  | 
12 | C[C@@H](NC(=O)C(=O)c1c[nH]c2ccccc12)c1ccccc1 |  | 1310 nM | Ki [3]: 5500 nM; Ki [4]: 1150 nM; inhibition [5]: 5%
13 | Cc1ccc([C@H](C)NC(=O)C(=O)c2c[nH]c3ccc([N+](=O)[O-])cc23)cc1 | < 80% |  | 
14 | C[C@H](NC(=O)C(=O)c1c[nH]c2ccccc12)c1ccccc1 | < 80% |  | 
15 | COc1ccc(C(C)NC(=O)C(=O)c2c[nH]c3ccc(Cl)cc23)cc1OC (racemic) |  | 153 nM | 
16 | O=C(N[C@@H]1CCc2ccccc21)C(=O)c1c[nH]c2ccc([N+](=O)[O-])cc12 |  | 28 nM | Ki [3]: 95 nM; Ki [4]: 9 nM; Ki [6]: 1960 nM; Ratio [7]: 1.13; Ratio [8]: 1.12 and 0.98
17 | CCOC(=O)C(NC(=O)C(=O)c1c[nH]c2ccc([N+](=O)[O-])cc12)c1ccccc1 (racemic) | < 80% |  | 
18 | O=C(NCc1ccc([N+](=O)[O-])cc1)C(=O)c1c[nH]c2ccccc12 |  | 21 nM | Ki [3]: 58 nM; Ki [4]: 16 nM; Ki [6]: 1600 nM; Ratio [8]: 0.9 and 0.91 and 0.73
19 | CCOC(=O)C(NC(=O)C(=O)c1c[nH]c2ccccc12)c1ccccc1 (racemic) | < 80% |  | 
20 | CCOC(=O)[C@H](C)NC(=O)C(=O)c1c[nH]c2ccc([N+](=O)[O-])cc12 |  | 1950 nM | 
21 | O=C(NNc1ccc([N+](=O)[O-])cc1)C(=O)c1c[nH]c2ccc([N+](=O)[O-])cc12 | < 80% |  | 

Row | SMILES | inhibition [1] | Ki [2] | other results
22 | COc1ccc(C(C)NC(=O)C(=O)c2c[nH]c3ccccc23)cc1 (racemic) |  | 1170 nM | 
23 | O=C(C(=O)N1Cc2ccccc2C1)c1c[nH]c2ccc([N+](=O)[O-])cc12 | < 80% |  | 
24 | COc1ccc(C(C)NC(=O)C(=O)c2c[nH]c3ccc([N+](=O)[O-])cc23)cc1OC (racemic) |  | 55 nM | 
25 | O=C(NC(CO)c1ccccc1)C(=O)c1c[nH]c2ccc([N+](=O)[O-])cc12 (racemic) | < 80% |  | 
26 | C[C@H](NC(=O)C(=O)c1c[nH]c2ccc([N+](=O)[O-])cc12)c1ccc([N+](=O)[O-])cc1 | < 80% |  | 
27 | C[C@@H](NC(=O)C(=O)c1c[nH]c2ccc(Cl)cc12)c1ccccc1 | < 80% |  | 
28 | COc1ccc(C(C)NC(=O)C(=O)c2c[nH]c3ccc([N+](=O)[O-])cc23)cc1 (racemic) |  | 113 nM | 
29 | O=C(NC1Cc2ccccc2C1)C(=O)c1c[nH]c2ccc([N+](=O)[O-])cc12 | < 80% |  | 
30 | C[C@@H](NC(=O)C(=O)c1c[nH]c2ccccc12)c1ccc([N+](=O)[O-])cc1 | < 80% |  | 
31 | O=C(NNc1ccc([N+](=O)[O-])cc1)C(=O)c1c[nH]c2ccc(Cl)cc12 | < 80% |  | 
32 | Cc1ccc([C@@H](C)NC(=O)C(=O)c2c[nH]c3ccc(Cl)cc23)cc1 |  | 105 nM | 
33 | CCOC(=O)CNC(=O)C(=O)c1c[nH]c2ccc([N+](=O)[O-])cc12 |  | 2700 nM | 
34 | Cc1ccc(-c2nc3ccc(C)cn3c2CC(=O)N(C)C)cc1 |  |  | inhibition [9]: 35%
35 | O=C(N[C@@H]1CCc2ccccc21)C(=O)c1c[nH]c2ccccc12 |  | 675 nM | Ki [3]: 2160 nM; Ki [4]: 225 nM; inhibition [5]: 28%
36 | COc1ccc2[nH]cc(C(=O)C(=O)NCc3ccc(Cl)cc3)c2c1 | < 80% |  | 
37 | C[C@H](NC(=O)C(=O)c1c[nH]c2ccc(Cl)cc12)c1ccccc1 |  | 100 nM | 
38 | O=C(NCc1ccc(Cl)cc1)C(=O)c1c[nH]c2ccc(Cl)cc12 | < 80% |  | 
39 | Cc1ccc([C@@H](C)NC(=O)C(=O)c2c[nH]c3ccccc23)cc1 |  | 1150 nM | 
40 | O=C(N[C@H]1CCc2ccccc21)C(=O)c1c[nH]c2ccc(Cl)cc12 | < 80% |  | 
41 | O=C(C(=O)N1Cc2ccccc2C1)c1c[nH]c2ccccc12 |  | 123 nM | inhibition [10]: 43%; Ki [4]: 224 nM; Ki [6]: 3200 nM; Ratio [8]: 1.06 and 1.1
42 | C[C@@H](NC(=O)C(=O)c1c[nH]c2ccc([N+](=O)[O-])cc12)c1ccccc1 |  | 17 nM | Ki [3]: 239 nM; Ki [4]: 14 nM; Ki [6]: 283 nM

Row | SMILES | inhibition [1] | Ki [2] | other results
43 | COc1ccc2[nH]cc(C(=O)C(=O)NNc3ccc([N+](=O)[O-])cc3)c2c1 | < 80% |  | 
44 | C[C@H](NC(=O)C(=O)c1c[nH]c2ccccc12)c1ccc([N+](=O)[O-])cc1 | < 80% |  | 
45 | O=C(NCc1ccc(Cl)cc1)C(=O)c1c[nH]c2ccc([N+](=O)[O-])cc12 | < 80% |  | 
46 | O=C(NC1Cc2ccccc2C1)C(=O)c1c[nH]c2ccccc12 | < 80% |  | 
47 | O=C(NNc1ccc([N+](=O)[O-])cc1)C(=O)c1c[nH]c2ccccc12 |  |  | Ki [3]: 43 nM; Ki [4]: 25 nM; Ki [6]: 40 nM; Ratio [8]: 0.96 and 0.98 and 0.8
48 | O=C(C(=O)N1Cc2ccccc2C1)c1c[nH]c2ccc(Cl)cc12 | < 80% |  | 
49 | CCOC(=O)[C@@H](C)NC(=O)C(=O)c1c[nH]c2ccc([N+](=O)[O-])cc12 |  | 45 nM | 
50 | Cc1ccc([C@H](C)NC(=O)C(=O)c2c[nH]c3ccccc23)cc1 | < 80% |  | 
51 | COc1ccc(NNC(=O)C(=O)c2c[nH]c3ccc(Cl)cc23)cc1 | < 80% |  | 
52 | O=C(N[C@H]1CCc2ccccc21)C(=O)c1c[nH]c2ccccc12 | < 80% |  | 
53 | C[C@H](NC(=O)C(=O)c1c[nH]c2ccc([N+](=O)[O-])cc12)c1ccccc1 | < 80% |  | 
54 | COc1ccc(CNC(=O)C(=O)c2c[nH]c3ccc([N+](=O)[O-])cc23)cc1 |  |  | Ki [3]: 126 nM; Ki [4]: 42 nM; Ki [6]: 137 nM; Ratio [8]: 1.11 and 0.96 and 0.9
55 | O=C(NCc1ccc([N+](=O)[O-])cc1)C(=O)c1c[nH]c2ccc([N+](=O)[O-])cc12 |  | 620 nM | 
56 | O=C(NC1Cc2ccccc2C1)C(=O)c1c[nH]c2ccc(Cl)cc12 | < 80% |  | 
57 | O=C(NCc1ccc([N+](=O)[O-])cc1)C(=O)c1c[nH]c2ccc(Cl)cc12 |  | 1370 nM | 
58 | COc1ccc(CNC(=O)C(=O)c2c[nH]c3ccc(OC)cc23)cc1 |  | 494 nM | 
59 | COc1ccc(C(C)NC(=O)C(=O)c2c[nH]c3ccc(Cl)cc23)cc1 (racemic) |  | 103 nM | 
60 | O=C(NC(CO)c1ccccc1)C(=O)c1c[nH]c2ccccc12 (racemic) | < 80% |  | 
61 | COc1ccc(NNC(=O)C(=O)c2c[nH]c3ccc(OC)cc23)cc1 | < 80% |  | 
